The test system of series [1] is A2780. Nature of the series: Cytotoxicity against human A2780 cells assessed as cell viability at 10 uM after 24 hrs by MTT assay relative to control. The series is classed as functional. The note with it: A2780, 24 h, read-out: Activity. The method, boiled down: (§1)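 MTT viability assay in human A2780 and MCF-7 cancer cells. Cells were exposed to compound at 10 μM for 24 h. Results are given as percent cell viability relative to the respective untreated control.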

Series [2] is described as follows: Cytotoxicity against rat H9c2 cells assessed as cell viability at 10 uM after 24 hrs by MTT assay relative to control. The series is classed as cell-based. As to conditions: read-out: Activity. A general note: Formazan colour is commonly taken as a measure of viable cells.
Series [3] relates to MCF7. Kind of series: Cytotoxicity against human MCF7 cells assessed as cell viability at 10 uM after 24 hrs by MTT assay relative to control. Format: functional. As to conditions: MCF7, 24 h, read-out: Activity. The method, boiled down: as §1
The nature of series [4]: Inhibition of JAK/STAT3 pathway in human A2780 cells assessed as reduction in survivin level. The series is classed as cell-based.
Series [5] relates to A2780. Nature of the series: Induction of cell cycle arrest at G2/M phase in human A2780 cells assessed as modulation of CDK2 expression. Format: functional, cell-based.
The subject of series [6] is Rattus norvegicus. Nature of the series: Biodistribution in ip dosed rat stomach after 3 hrs. Format: ADME, organism-based. The note with it: in vivo.
Series [7] concerns A2780. Nature of the series: Antitumor activity against human A2780 cells in xenograft model assessed as reduction of STAT3 phosphorylation at Tyr705/Ser727 level in tumor. Format: functional, cell-based.
The subject of series [8] is PA-1. Nature of the series: Cytotoxicity against human PA1 cells by MTT assay. The series is classed as functional, cell-based.
For series [9], the system named is Kidney. Kind of series: Biodistribution in ip dosed rat kidney after 3 hrs. The series is classed as ADME, organism-based. As to conditions: in vivo.
The subject of series [10] is A2780. Kind of series: Induction of cell cycle arrest at G2/M phase in human A2780 cells assessed as modulation of p53 expression. The series is classed as functional, cell-based.
In series [11] the test system is A2780. Kind of series: Antitumor activity against human A2780 cells in xenograft model assessed as increase of PARP level in tumor. The series is classed as functional, cell-based. On the technique in general: In xenograft studies the graft and the host belong to different species.
The test system of series [12] is A2780. Kind of series: Induction of cell cycle arrest at G2/M phase in human A2780 cells assessed as modulation of p27 expression. The series is classed as functional, cell-based.
Series [13] has as its system A2780. Nature of the series: Induction of cell cycle arrest at G2/M phase in human A2780 cells assessed as modulation of cyclin expression. Format: functional, cell-based.
Series [14] deals with A2780. Nature of the series: Induction of apoptosis in human A2780 cells assessed as caspase 8 activation. Format: functional, cell-based.
Series [15] relates to A2780. Nature of the series: Antitumor activity against human A2780 cells in xenograft model assessed as reduction of JAK phosphorylation level in tumor. Format: functional, cell-based.
In series [16] the test system is Blood. Nature of the series: Biodistribution in ip dosed rat blood after 3 hrs. The note with it: in vivo. The series is classed as ADME, organism-based.
Series [17] is described as follows: Inhibition of JAK/STAT3 pathway in human A2780 cells assessed as reduction in Bcl-2 level. Format: cell-based.
Series [18] concerns A2780. Nature of the series: Induction of cell cycle arrest at G2/M phase in human A2780 cells assessed as modulation of p21 expression. Format: functional, cell-based.
In series [19] the test system is OV4. Nature of the series: Cytotoxicity against human OV4 cells by MTT assay. Format: functional, cell-based.
A short description of series [20]: Inhibition of JAK/STAT3 pathway in human A2780 cells assessed as reduction in Bcl-xL level. The series is classed as cell-based.
In series [21] the test system is A2780. Kind of series: Induction of apoptosis in human A2780 cells assessed as cleavage of PARP by Western blot analysis. The series is classed as functional, cell-based. (Immunoblotting shows a protein as a band on a membrane.)
Series [22] relates to MCF7. Kind of series: Induction of apoptosis in human MCF7 cells assessed as caspase 3 activation by Western blot analysis. Format: functional, cell-based.
Series [23] in a line: Inhibition of JAK/STAT3 pathway in human A2780 cells assessed as reduction in VEGF level. Format: cell-based.
For series [24], the target named is Signal transducer and activator of transcription 3 (Homo sapiens) (UniProt P40763). Kind of series: Inhibition of STAT3 phosphorylation at Tyr705 in human A2780 cells. Format: cell-based.
Chain of Signal transducer and activator of transcription 3 (Homo sapiens) (P40763 whole entry): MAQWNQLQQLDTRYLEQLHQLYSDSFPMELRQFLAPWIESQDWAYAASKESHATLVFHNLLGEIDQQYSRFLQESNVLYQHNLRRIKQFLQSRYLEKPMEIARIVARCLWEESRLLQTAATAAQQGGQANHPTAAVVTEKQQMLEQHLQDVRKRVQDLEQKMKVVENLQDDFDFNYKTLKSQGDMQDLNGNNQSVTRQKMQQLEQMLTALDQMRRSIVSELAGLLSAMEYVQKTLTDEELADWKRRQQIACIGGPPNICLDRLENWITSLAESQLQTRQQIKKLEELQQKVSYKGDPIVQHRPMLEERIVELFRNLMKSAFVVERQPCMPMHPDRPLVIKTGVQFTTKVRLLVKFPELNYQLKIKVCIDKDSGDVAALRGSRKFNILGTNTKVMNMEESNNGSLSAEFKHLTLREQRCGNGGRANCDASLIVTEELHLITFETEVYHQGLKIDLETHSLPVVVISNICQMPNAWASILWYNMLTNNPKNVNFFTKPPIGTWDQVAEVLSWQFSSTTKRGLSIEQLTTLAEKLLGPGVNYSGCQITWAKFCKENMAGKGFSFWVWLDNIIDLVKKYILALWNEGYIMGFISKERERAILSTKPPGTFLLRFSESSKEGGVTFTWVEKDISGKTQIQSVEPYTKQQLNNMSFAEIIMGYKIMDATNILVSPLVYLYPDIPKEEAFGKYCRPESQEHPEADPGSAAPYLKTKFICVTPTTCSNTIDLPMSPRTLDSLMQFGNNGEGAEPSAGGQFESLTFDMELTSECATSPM
Series [25] concerns A2780. Nature of the series: Antitumor activity against human A2780 cells in xenograft model assessed as increase of caspase 3 level in tumor. The series is classed as functional, cell-based.
Series [26] relates to A2780. Kind of series: Induction of Fas/CD95 expression in human A2780 cells. The series is classed as functional, cell-based.
In series [27] the target is Tyrosine-protein kinase JAK1 (Homo sapiens) (UniProt P23458). Nature of the series: Inhibition of JAK1 phosphorylation in human A2780 cells. The series is classed as cell-based.
Chain of Tyrosine-protein kinase JAK1 (Homo sapiens) (P23458 whole entry): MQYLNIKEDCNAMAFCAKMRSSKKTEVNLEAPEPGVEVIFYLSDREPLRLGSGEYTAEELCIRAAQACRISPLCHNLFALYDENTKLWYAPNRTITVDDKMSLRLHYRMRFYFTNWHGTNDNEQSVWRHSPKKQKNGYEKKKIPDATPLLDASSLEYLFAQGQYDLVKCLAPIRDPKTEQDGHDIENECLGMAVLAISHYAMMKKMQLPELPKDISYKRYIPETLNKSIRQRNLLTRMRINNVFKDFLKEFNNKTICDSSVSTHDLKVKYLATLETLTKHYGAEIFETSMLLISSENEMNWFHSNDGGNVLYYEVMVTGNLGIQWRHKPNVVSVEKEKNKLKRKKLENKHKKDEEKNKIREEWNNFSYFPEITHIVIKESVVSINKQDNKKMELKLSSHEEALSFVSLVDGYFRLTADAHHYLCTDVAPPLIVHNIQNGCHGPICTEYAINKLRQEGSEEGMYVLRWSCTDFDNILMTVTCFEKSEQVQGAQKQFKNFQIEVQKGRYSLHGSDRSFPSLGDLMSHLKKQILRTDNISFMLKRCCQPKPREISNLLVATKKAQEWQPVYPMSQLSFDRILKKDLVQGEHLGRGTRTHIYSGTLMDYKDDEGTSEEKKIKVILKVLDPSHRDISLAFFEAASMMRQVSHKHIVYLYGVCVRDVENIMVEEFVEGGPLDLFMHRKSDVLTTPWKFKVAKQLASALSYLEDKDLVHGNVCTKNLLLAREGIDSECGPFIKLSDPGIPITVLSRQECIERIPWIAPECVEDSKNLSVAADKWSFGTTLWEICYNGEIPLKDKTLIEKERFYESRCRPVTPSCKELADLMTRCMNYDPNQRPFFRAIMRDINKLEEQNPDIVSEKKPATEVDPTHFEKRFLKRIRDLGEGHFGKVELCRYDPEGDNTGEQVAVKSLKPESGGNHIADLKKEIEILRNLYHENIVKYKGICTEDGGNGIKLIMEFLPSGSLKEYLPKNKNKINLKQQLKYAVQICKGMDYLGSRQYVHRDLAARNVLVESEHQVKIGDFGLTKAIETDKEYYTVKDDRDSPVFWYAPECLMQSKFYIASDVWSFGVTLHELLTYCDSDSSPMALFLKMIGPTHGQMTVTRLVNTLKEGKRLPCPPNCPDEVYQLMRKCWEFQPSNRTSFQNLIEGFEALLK
Series [28] concerns Liver. Nature of the series: Biodistribution in ip dosed rat liver after 3 hrs. Format: ADME, organism-based. As to conditions: in vivo.
The test system of series [29] is MCF7. Kind of series: Induction of apoptosis in human MCF7 cells assessed as cleavage of PARP by Western blot analysis. The series is classed as functional, cell-based.
For series [30], the species on record is Homo sapiens. Nature of the series: Cytotoxicity against human A2780DDP cells by MTT assay. Format: functional, cell-based.
The subject of series [31] is A2780. Kind of series: Induction of apoptosis in human A2780 cells assessed as caspase 3 activation. The series is classed as functional, cell-based.
The subject of series [32] is A2780. Nature of the series: Induction of apoptosis in human A2780 cells assessed as caspase 3 activation by Western blot analysis. Format: functional, cell-based.
Series [33] deals with Signal transducer and activator of transcription 3 (Homo sapiens) (UniProt P40763). Nature of the series: Inhibition of STAT3 phosphorylation at Tyr705/Ser727 in human A2780 cells by Western blot analysis. Format: cell-based.
Series [34] relates to SK-OV-3. Nature of the series: Cytotoxicity against human SKOV3 cells by MTT assay. The series is classed as functional, cell-based.
The subject of series [35] is A2780. Nature of the series: Antitumor activity against human A2780 cells in xenograft model assessed as tumor growth inhibition. The series is classed as functional, cell-based.
The subject of series [36] is OVCA3. Kind of series: Cytotoxicity against human OVCA3 cells by MTT assay. Format: functional, cell-based.
In series [37] the target is Signal transducer and activator of transcription 3 (Homo sapiens) (UniProt P40763). Kind of series: Inhibition of STAT3 phosphorylation at Tyr705/Ser727 in human MCF7 cells by Western blot analysis. Format: cell-based.

The source made the active and inactive calls. No cut-off for these calls is given here.

Take `CC1(C)C=C(CN2C/C(=C\c3ccc(F)cc3)C(=O)/C(=C/c3ccc(F)cc3)C2)C(C)(C)N1`: the viability at 10 µM in series [1] turned out to be 4.79%; in series [3], 28.3%. Also, the viability at 24 h, 10 µM in [2] worked out at 78.8%.
With `CC1(C)C=C(CN2C/C(=C\c3ccc(C(F)(F)F)cc3)C(=O)/C(=C/c3ccc(C(F)(F)F)cc3)C2)C(C)(C)N1[O]`, the viability at 10 µM in series [1] is 5.85%; in series [3], 14.2%. Also, the viability at 24 h, 10 µM in series [2] came to 17.1%.
For `O=C1/C(=C/c2ccccc2F)CNC/C1=C\c1ccccc1F` the same measures were 12.8%, 34.5% and 32.9%.
Consider `CC1(C)c2cnc(CN3C/C(=C\c4ccc(F)cc4)C(=O)/C(=C/c4ccc(F)cc4)C3)cc2C(C)(C)N1[O]`, for which the viability at 10 µM turned out to be 5.26% in series [1] and 42.7% in series [3]. In addition, the viability at 24 h, 10 µM in [2] worked out at 46.6%.
Regarding `O=C1/C(=C/c2ccc(F)cc2)CNC/C1=C\c1ccc(F)cc1`, the viability at 10 µM in [1] came to 12.4%; in [3], 17.1%. Besides, the viability at 24 h, 10 µM in series [2] was 61.4%.
As for `CC1(C)c2ccc(CN3C/C(=C\c4ccc(F)cc4)C(=O)/C(=C/c4ccc(F)cc4)C3)cc2C(C)(C)N1[O]`, the viability at 10 µM in series [1] amounted to 9.5%; in series [3] it was 46.2%. The viability at 24 h, 10 µM in series [2] stood at 26.4%.
For `CC1(C)CCC(C)(C#CCN2C/C(=C\c3ccc(F)cc3)C(=O)/C(=C/c3ccc(F)cc3)C2)N1[O]` (stereo not given) the same measures were 5.89%, 38.3% and 50.7%.
Taken in the same sequence, the figures for `CC1(C)CCC(C)(/C=C/CN2C/C(=C\c3ccc(F)cc3)C(=O)/C(=C/c3ccc(F)cc3)C2)N1[O]` (stereo not given) were 5.81%, 43.1% and 51.9%.
Taken in the same sequence, the figures for `COc1ccc(/C=C2\CNC/C(=C\c3ccc(OC)c(OC)c3OC)C2=O)c(OC)c1OC` were 11%, 56.6% and 32.3%.
In the case of `CC1=C(CN2C/C(=C\c3ccc(F)cc3)C(=O)/C(=C/c3ccc(F)cc3)C2)C(C)(C)N([O])C1(C)C`, the figures for the viability at 10 µM in series [1] and in series [3] were 6.75% and 42%, respectively. In series [2], the viability at 24 h, 10 µM was determined as 56.8%.
For `O=C1/C(=C/c2ccc(C(F)(F)F)cc2)CNC/C1=C\c1ccc(C(F)(F)F)cc1` the same measures were 13.1%, 20.2% and 51.7%.
For `CC1(C)C=C(CN2C/C(=C\c3ccc(F)cc3)C(=O)/C(=C/c3ccc(F)cc3)C2)C(C)(C)N1[O]`, the inhibition result in series [4], in [17], in [20], in series [23], in [24] and in [27] was “Active” each time. In addition, the inhibition result in [33] and in series [37] was “Active” each time. In addition, the outcome in series [5], in series [7], in series [8], in [10], in series [11] and in [12] was Active. The outcome in series [13], in [14], in series [15], in series [18], in [19] and in series [21] was Active. In addition, the result in series [22], in [25], in [26], in series [29], in [30] and in series [31] was Active. In addition, the result in series [32], in series [34] and in series [36] was Active. The Drug uptake result in series [6], in series [9], in series [16] and in series [28] was “Active” in each case. Besides, the viability at 10 µM was determined as 20.5% in series [1] and 16.6% in series [3]. Besides, the viability at 24 h, 10 µM in [2] is 88.5%. Also, the “growth inhibition (GI)” value in series [35] was “Dose-dependent effect”.
`COc1ccc(/C=C2\CN(CC3=CC(C)(C)N([O])C3(C)C)C/C(=C\c3ccc(OC)c(OC)c3OC)C2=O)c(OC)c1OC`: the viability at 10 µM in series [1] turned out to be 26.1%; in series [3], 28%. In addition, the viability at 24 h, 10 µM in [2] is 53.1%.
For `CC1(C)C=C(C(=O)N2C/C(=C\c3ccc(F)cc3)C(=O)/C(=C/c3ccc(F)cc3)C2)C(C)(C)N1[O]` the same measures were 4.54%, 12.4% and 33.3%.
As to `CC1(C)C=C(CN2C/C(=C\c3ccccc3F)C(=O)/C(=C/c3ccccc3F)C2)C(C)(C)N1[O]`, the viability at 10 µM in [1] was 12.5%; in [3], 53.5%. The viability at 24 h, 10 µM in series [2] was 86.3%.
In the case of `CC1(C)C=C(NC(=O)N2C/C(=C\c3ccc(F)cc3)C(=O)/C(=C/c3ccc(F)cc3)C2)C(C)(C)N1[O]`, the viability at 10 µM came out at 5.9% in series [1] and 12.6% in [3]. For the same compound, the viability at 24 h, 10 µM in series [2] was found to be 36.7%.
`CC1(C)C=C(CN2C/C(=C\c3ccc(F)cc3)C(=O)/C(=C/c3ccc(F)cc3)C2)CC(C)(C)N1[O]`: the viability at 10 µM in series [1] amounted to 6.86%; in series [3], 20.1%. For the same compound, the viability at 24 h, 10 µM in series [2] amounted to 51.4%.

(Values after ChEMBL document CHEMBL1811768, “Synthesis of N-substituted 3,5-bis(arylidene)-4-piperidones with high antitumor and antioxidant activity” (J Med Chem, 2011).)
